From ChEMBL document CHEMBL3352174, “Identification of a New RXRα Antagonist Targeting the Coregulator-Binding Site” (ACS Med Chem Lett, 2014)
Calls of active or inactive are those of the source. The rule behind the calls is not given here.

Assays:
[1] = biological target: Nuclear receptor subfamily 4immunitygroup A member 1 (Homo sapiens) (UniProt P22736); assay: Antagonist activity against Nur77 ligand binding domain (unknown origin) expressed in human MCF7 cells assessed as inhibition of all-trans-RA-induced receptor transactivation at 10 uM after 18 hrs by luciferase reporter gene based mammalian one-hybrid assay; format: cell-based
Procedure, shortened: (§1)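 MCF-7 cells co-transfected with pG5-Luc and the pBind-LBD fusion: Nur77, RARγ or ER. Agonists were all-trans-RA 10⁻⁷ M for RARγ and Nur77, and propyl pyrazole triol 10 μM for ER. Compound at 10 μM for 18 h. Dual-luciferase read-out normalized to Renilla. Mean ± SD.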

[2] = biological target: T1, Retinoic acid receptor RXR-alpha (Homo sapiens, UniProt P19793); assay: Antagonist activity against Myc-tagged RXRalpha ligand binding domain (unknown origin) expressed in human HEK293T cells assessed as inhibition of 9-cis-RA-induced receptor transactivation after 18 hrs by luciferase reporter gene based mammalian one-hybrid assay; format: cell-based, HEK-293T
T1 sequence (P19793 whole entry): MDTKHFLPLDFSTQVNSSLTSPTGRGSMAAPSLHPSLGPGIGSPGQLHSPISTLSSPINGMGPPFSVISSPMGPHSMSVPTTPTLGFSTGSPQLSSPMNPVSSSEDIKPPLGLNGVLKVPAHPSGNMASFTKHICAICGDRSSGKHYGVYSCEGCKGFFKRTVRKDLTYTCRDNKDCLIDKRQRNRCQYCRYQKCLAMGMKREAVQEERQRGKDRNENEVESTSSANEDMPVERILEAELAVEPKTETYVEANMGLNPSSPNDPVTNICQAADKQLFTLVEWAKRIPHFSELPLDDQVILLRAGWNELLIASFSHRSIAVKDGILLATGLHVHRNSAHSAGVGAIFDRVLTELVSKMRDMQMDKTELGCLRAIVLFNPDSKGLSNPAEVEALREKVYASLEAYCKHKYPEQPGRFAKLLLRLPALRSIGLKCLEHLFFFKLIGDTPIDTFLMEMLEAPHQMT
Procedure, shortened: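 HEK293T cells co-transfected with pG5-Luc and pBind-RXRα-LBD. […] Luciferase reporter activity measured. Mean ± SD.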

[3] = biological target: T2, Glucocorticoid receptor (Homo sapiens) (UniProt P04150); assay: Antagonist activity against GRalpha ligand binding domain (unknown origin) expressed in human MCF7 cells assessed as inhibition of dexamethasone-induced receptor transactivation at 10 uM after 18 hrs by luciferase reporter gene based mammalian one-hybrid assay; format: cell-based
T2 sequence (whole entry): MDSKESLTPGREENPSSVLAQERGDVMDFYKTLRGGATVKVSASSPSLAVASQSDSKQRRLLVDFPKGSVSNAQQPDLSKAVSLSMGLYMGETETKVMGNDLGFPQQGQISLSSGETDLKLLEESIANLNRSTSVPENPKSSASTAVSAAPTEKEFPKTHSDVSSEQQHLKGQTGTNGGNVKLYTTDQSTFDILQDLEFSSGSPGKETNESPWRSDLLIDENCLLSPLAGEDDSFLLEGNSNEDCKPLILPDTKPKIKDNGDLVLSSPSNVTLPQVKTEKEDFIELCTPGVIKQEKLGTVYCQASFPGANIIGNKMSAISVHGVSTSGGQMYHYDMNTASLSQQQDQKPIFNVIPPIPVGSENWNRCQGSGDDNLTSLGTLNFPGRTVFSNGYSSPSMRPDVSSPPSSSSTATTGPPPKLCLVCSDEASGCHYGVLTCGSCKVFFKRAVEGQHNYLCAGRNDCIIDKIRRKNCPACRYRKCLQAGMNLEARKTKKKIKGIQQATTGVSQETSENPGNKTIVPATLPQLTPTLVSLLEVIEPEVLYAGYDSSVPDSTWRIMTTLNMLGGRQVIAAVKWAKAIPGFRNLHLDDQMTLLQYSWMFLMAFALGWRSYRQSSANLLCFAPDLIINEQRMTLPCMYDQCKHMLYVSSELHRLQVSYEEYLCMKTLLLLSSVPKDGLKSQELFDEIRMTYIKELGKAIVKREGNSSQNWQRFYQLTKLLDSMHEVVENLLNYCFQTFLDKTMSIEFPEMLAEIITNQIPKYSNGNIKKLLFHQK

[4] = biological target: T3, Oxysterols receptor LXR-alpha (Homo sapiens) (UniProt Q13133); assay: Antagonist activity against LXRalpha ligand binding domain (unknown origin) expressed in human MCF7 cells assessed as inhibition of T09-induced receptor transactivation at 10 uM after 18 hrs by luciferase reporter gene based mammalian one-hybrid assay; format: cell-based
T3 sequence (whole entry): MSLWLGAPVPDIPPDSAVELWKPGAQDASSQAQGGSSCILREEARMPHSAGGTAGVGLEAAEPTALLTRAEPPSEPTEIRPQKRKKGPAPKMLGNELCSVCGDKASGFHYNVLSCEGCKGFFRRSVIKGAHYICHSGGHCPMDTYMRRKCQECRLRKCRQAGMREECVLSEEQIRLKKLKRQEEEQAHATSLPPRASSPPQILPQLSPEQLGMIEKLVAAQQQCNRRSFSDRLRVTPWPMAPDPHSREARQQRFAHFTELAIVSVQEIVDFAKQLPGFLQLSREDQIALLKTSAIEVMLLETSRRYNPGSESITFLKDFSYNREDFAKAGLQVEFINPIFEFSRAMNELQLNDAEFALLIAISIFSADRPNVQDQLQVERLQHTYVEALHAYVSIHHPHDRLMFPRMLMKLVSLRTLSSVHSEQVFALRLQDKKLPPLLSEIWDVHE

[5] = biological target: T4, Retinoic acid receptor RXR-alpha (Homo sapiens) (UniProt P19793); assay: Antagonist activity against RXRalpha in TNFalpha-stimulated human A549 cells assessed as inhibition of AKT phosphorylation at 5 and 10 uM pre-treated for 24 hrs before TNFalpha addition by Western blotting method; format: cell-based
T4 sequence (whole entry): T1 sequence (P19793 whole entry)
Procedure, shortened: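 A549 or HepG2 cells were exposed to compound for 24 h, then with or without TNFα (20 ng/mL) for 30 min more. Lysates were immunoblotted for AKT activation. One of three to five similar experiments shown.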

[6] = biological target: T5, Retinoic acid receptor gamma (Homo sapiens) (UniProt P13631); assay: Antagonist activity against RARgamma ligand binding domain (unknown origin) expressed in human MCF7 cells assessed as inhibition of ATRA-induced receptor transactivation at 10 uM after 18 hrs by luciferase reporter gene based mammalian one-hybrid assay; format: cell-based; procedure, shortened: as §1
T5 sequence (whole entry): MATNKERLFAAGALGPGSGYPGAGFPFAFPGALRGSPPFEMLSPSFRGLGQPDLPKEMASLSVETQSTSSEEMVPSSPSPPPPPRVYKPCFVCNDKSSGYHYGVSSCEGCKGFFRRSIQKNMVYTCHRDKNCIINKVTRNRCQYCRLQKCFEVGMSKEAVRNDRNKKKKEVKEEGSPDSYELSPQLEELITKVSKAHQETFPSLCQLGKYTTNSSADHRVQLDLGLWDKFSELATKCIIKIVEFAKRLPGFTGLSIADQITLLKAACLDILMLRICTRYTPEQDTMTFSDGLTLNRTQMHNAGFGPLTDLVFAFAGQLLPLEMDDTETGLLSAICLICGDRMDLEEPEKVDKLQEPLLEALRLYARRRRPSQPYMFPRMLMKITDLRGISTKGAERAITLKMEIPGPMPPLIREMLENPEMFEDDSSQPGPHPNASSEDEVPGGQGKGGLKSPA

Nuclear receptor subfamily 4immunitygroup A member 1 (Homo sapiens), sequence (P22736 whole entry, the tested form may be a part): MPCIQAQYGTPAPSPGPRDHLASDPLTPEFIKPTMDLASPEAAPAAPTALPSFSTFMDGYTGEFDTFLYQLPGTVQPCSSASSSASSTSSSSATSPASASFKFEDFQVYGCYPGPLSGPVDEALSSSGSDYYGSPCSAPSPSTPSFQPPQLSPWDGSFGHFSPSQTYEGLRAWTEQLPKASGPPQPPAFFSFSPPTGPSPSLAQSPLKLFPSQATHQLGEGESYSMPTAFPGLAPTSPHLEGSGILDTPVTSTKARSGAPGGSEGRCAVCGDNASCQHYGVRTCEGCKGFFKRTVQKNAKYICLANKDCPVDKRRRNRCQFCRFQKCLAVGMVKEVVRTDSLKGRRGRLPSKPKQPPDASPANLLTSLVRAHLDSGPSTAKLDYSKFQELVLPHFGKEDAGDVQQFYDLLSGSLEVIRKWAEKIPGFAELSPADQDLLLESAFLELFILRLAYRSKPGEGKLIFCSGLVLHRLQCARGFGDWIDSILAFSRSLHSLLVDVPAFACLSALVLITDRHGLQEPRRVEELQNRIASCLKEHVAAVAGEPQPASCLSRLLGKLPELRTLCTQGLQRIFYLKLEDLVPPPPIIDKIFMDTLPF

- inhibition [1]: inactive
- IC50 [2]: 2450 nM
- inhibition [3]: inactive
- inhibition [4]: Active
- inhibition [5]: Active
- inhibition [6]: Active
Compound: Cc1cc(=O)oc2c(/C=N/NC(=O)CSc3nc4ccccc4s3)c(O)ccc12
